In ChEMBL document CHEMBL3044834, “Novel protoporphyrinogen oxidase inhibitors: 3H-pyrazolo[3,4-d][1,2,3]triazin-4-one derivatives” (J Agric Food Chem, 2008):

Assays:
Assay type in all cases: functional
Amaranthus retroflexus [1] = assay: Herbicidal activity against Amaranthus retroflexus assessed as inhibition of fresh weed plant weight at 750 g/ha using post-emergence treatment protocol
Method in brief: (§1)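 Test compounds made up as emulsions by dissolving in 100 µL N,N-dimethylformamide, then adding a little Tween 20 and water. For post-emergence, weed seedlings at one leaf and one stem were sprayed at the same rates as the pre-emergence test. Fresh weight was recorded 15 days after treatment and expressed as percent inhibition versus controls. All treatments were run in triplicate.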

Digitaria sanguinalis [2] = assay: Herbicidal activity against Digitaria sanguinalis (hairy crabgrass) assessed as inhibition of fresh weed plant weight at 187.5 g/ha using post-emergence treatment protocol; method in brief: as §1
Amaranthus retroflexus [3] = assay: Herbicidal activity against Amaranthus retroflexus assessed as inhibition of fresh weed plant weight at 1500 g/ha using post-emergence treatment protocol; method in brief: as §1
Digitaria sanguinalis [4] = assay: Herbicidal activity against Digitaria sanguinalis (hairy crabgrass) assessed as inhibition of fresh weed plant weight at 187.5 g/ha using pre-emergence treatment protocol
Amaranthus retroflexus [5] = assay: Herbicidal activity against Amaranthus retroflexus assessed as inhibition of fresh weed plant weight at 375 g/ha using post-emergence treatment protocol; method in brief: as §1
[6] = system: Brassica rapa subsp. oleifera; assay: Herbicidal activity against Brassica rapa subsp. oleifera assessed as inhibition of fresh weed plant weight at 750 g/ha using post-emergence treatment protocol; method in brief: as §1
[7] = system: Brassica rapa subsp. oleifera; assay: Herbicidal activity against Brassica rapa subsp. oleifera assessed as inhibition of fresh weed plant weight at 187.5 g/ha using post-emergence treatment protocol; method in brief: as §1
Amaranthus retroflexus [8] = assay: Herbicidal activity against Amaranthus retroflexus assessed as inhibition of fresh weed plant weight at 187.5 g/ha using pre-emergence treatment protocol
[9] = system: Brassica rapa subsp. oleifera; assay: Herbicidal activity against Brassica rapa subsp. oleifera assessed as inhibition of fresh weed plant weight at 375 g/ha using post-emergence treatment protocol; method in brief: as §1
Echinochloa crus-galli [10] = assay: Herbicidal activity against Echinochloa crus-galli (barnyard grass) assessed as inhibition of fresh weed plant weight at 1500 g/ha using pre-emergence treatment protocol
Digitaria sanguinalis [11] = assay: Herbicidal activity against Digitaria sanguinalis (hairy crabgrass) assessed as inhibition of fresh weed plant weight at 375 g/ha using pre-emergence treatment protocol
Amaranthus retroflexus [12] = assay: Herbicidal activity against Amaranthus retroflexus assessed as inhibition of fresh weed plant weight at 750 g/ha using pre-emergence treatment protocol; method in brief: as §1
Echinochloa crus-galli [13] = assay: Herbicidal activity against Echinochloa crus-galli (barnyard grass) assessed as inhibition of fresh weed plant weight at 375 g/ha using pre-emergence treatment protocol; method in brief: as §1
Digitaria sanguinalis [14] = assay: Herbicidal activity against Digitaria sanguinalis (hairy crabgrass) assessed as inhibition of fresh weed plant weight at 375 g/ha using post-emergence treatment protocol; method in brief: as §1
Echinochloa crus-galli [15] = assay: Herbicidal activity against Echinochloa crus-galli (barnyard grass) assessed as inhibition of fresh weed plant weight at 750 g/ha using pre-emergence treatment protocol
Echinochloa crus-galli [16] = assay: Herbicidal activity against Echinochloa crus-galli (barnyard grass) assessed as inhibition of fresh weed plant weight at 375 g/ha using post-emergence treatment protocol; method in brief: as §1
Echinochloa crus-galli [17] = assay: Herbicidal activity against Echinochloa crus-galli (barnyard grass) assessed as inhibition of fresh weed plant weight at 187.5 g/ha using pre-emergence treatment protocol; method in brief: as §1
[18] = system: Brassica rapa subsp. oleifera; assay: Herbicidal activity against Brassica rapa subsp. oleifera assessed as inhibition of fresh weed plant weight at 1500 g/ha using post-emergence treatment protocol; method in brief: as §1
[19] = system: Brassica rapa subsp. oleifera; assay: Herbicidal activity against Brassica rapa subsp. oleifera assessed as inhibition of fresh weed plant weight at 375 g/ha using pre-emergence treatment protocol
Echinochloa crus-galli [20] = assay: Herbicidal activity against Echinochloa crus-galli (barnyard grass) assessed as inhibition of fresh weed plant weight at 750 g/ha using post-emergence treatment protocol; method in brief: as §1
Digitaria sanguinalis [21] = assay: Herbicidal activity against Digitaria sanguinalis (hairy crabgrass) assessed as inhibition of fresh weed plant weight at 1500 g/ha using pre-emergence treatment protocol
Amaranthus retroflexus [22] = assay: Herbicidal activity against Amaranthus retroflexus assessed as inhibition of fresh weed plant weight at 375 g/ha using pre-emergence treatment protocol
Digitaria sanguinalis [23] = assay: Herbicidal activity against Digitaria sanguinalis (hairy crabgrass) assessed as inhibition of fresh weed plant weight at 750 g/ha using post-emergence treatment protocol; method in brief: as §1
Amaranthus retroflexus [24] = assay: Herbicidal activity against Amaranthus retroflexus assessed as inhibition of fresh weed plant weight at 1500 g/ha using pre-emergence treatment protocol
[25] = system: Brassica rapa subsp. oleifera; assay: Herbicidal activity against Brassica rapa subsp. oleifera assessed as inhibition of fresh weed plant weight at 187.5 g/ha using pre-emergence treatment protocol
[26] = system: Brassica rapa subsp. oleifera; assay: Herbicidal activity against Brassica rapa subsp. oleifera assessed as inhibition of fresh weed plant weight at 1500 g/ha using pre-emergence treatment protocol
Digitaria sanguinalis [27] = assay: Herbicidal activity against Digitaria sanguinalis (hairy crabgrass) assessed as inhibition of fresh weed plant weight at 750 g/ha using pre-emergence treatment protocol
Amaranthus retroflexus [28] = assay: Herbicidal activity against Amaranthus retroflexus assessed as inhibition of fresh weed plant weight at 187.5 g/ha using post-emergence treatment protocol; method in brief: as §1
Echinochloa crus-galli [29] = assay: Herbicidal activity against Echinochloa crus-galli (barnyard grass) assessed as inhibition of fresh weed plant weight at 1500 g/ha using post-emergence treatment protocol; method in brief: as §1
[30] = system: Brassica rapa subsp. oleifera; assay: Herbicidal activity against Brassica rapa subsp. oleifera assessed as inhibition of fresh weed plant weight at 750 g/ha using pre-emergence treatment protocol
Echinochloa crus-galli [31] = assay: Herbicidal activity against Echinochloa crus-galli (barnyard grass) assessed as inhibition of fresh weed plant weight at 187.5 g/ha using post-emergence treatment protocol; method in brief: as §1
Digitaria sanguinalis [32] = assay: Herbicidal activity against Digitaria sanguinalis (hairy crabgrass) assessed as inhibition of fresh weed plant weight at 1500 g/ha using post-emergence treatment protocol; method in brief: as §1

Structure (SMILES) | inhibition at 750 g/ha (Amaranthus retroflexus [1]) [%] | inhibition at 187.5 g/ha (Digitaria sanguinalis [2]) [%] | inhibition at 1500 g/ha (Amaranthus retroflexus [3]) [%] | inhibition at 187.5 g/ha (Digitaria sanguinalis [4]) [%] | inhibition at 375 g/ha (Amaranthus retroflexus [5]) [%] | inhibition at 750 g/ha [6] [%] | inhibition at 187.5 g/ha [7] [%] | inhibition at 187.5 g/ha (Amaranthus retroflexus [8]) [%] | inhibition at 375 g/ha [9] [%] | inhibition at 1500 g/ha (Echinochloa crus-galli [10]) [%] | inhibition at 375 g/ha (Digitaria sanguinalis [11]) [%] | inhibition at 750 g/ha (Amaranthus retroflexus [12]) [%] | inhibition at 375 g/ha (Echinochloa crus-galli [13]) [%] | inhibition at 375 g/ha (Digitaria sanguinalis [14]) [%] | inhibition at 750 g/ha (Echinochloa crus-galli [15]) [%] | inhibition at 375 g/ha (Echinochloa crus-galli [16]) [%] | inhibition at 187.5 g/ha (Echinochloa crus-galli [17]) [%] | inhibition at 1500 g/ha [18] [%] | inhibition at 375 g/ha [19] [%] | inhibition at 750 g/ha (Echinochloa crus-galli [20]) [%] | also measured
C#CCOc1cc(-n2nnc3nn(CC=C)cc3c2=O)c(F)cc1Cl | 100 | 0 | 100 | 2.2 | 100 | 36.6 | 2.9 | 41 | 18.9 | 40.9 | 6.5 | 93.4 | 0 | 8.3 | 19.5 | 0.5 | 0 | 70.3 | 25.4 | 9.3 | inhibition at 1500 g/ha (Digitaria sanguinalis [21]): 79.6%; inhibition at 375 g/ha (Amaranthus retroflexus [22]): 90.2%; inhibition at 750 g/ha (Digitaria sanguinalis [23]): 13.9%; inhibition at 1500 g/ha (Amaranthus retroflexus [24]): 100%; inhibition at 187.5 g/ha [25]: 16.4%; inhibition at 1500 g/ha [26]: 65.8%; inhibition at 750 g/ha (Digitaria sanguinalis [27]): 47.8%; inhibition at 187.5 g/ha (Amaranthus retroflexus [28]): 22%; inhibition at 1500 g/ha (Echinochloa crus-galli [29]): 20.3%; inhibition at 750 g/ha [30]: 37.3%; inhibition at 187.5 g/ha (Echinochloa crus-galli [31]): 0%; inhibition at 1500 g/ha (Digitaria sanguinalis [32]): 36.1%
C=CCOc1cc(-n2nnc3nn(CC=C)cc3c2=O)c(F)cc1Cl | 100 | 22.2 | 100 | 0 | 100 | 32.6 | 6.3 | 100 | 8.6 | 39.6 | 4.3 | 100 | 18.4 | 33.3 | 22.1 | 16.1 | 0 | 60.8 | 13.4 | 18 | inhibition at 1500 g/ha (Digitaria sanguinalis [21]): 18%; inhibition at 375 g/ha (Amaranthus retroflexus [22]): 100%; inhibition at 750 g/ha (Digitaria sanguinalis [23]): 44.4%; inhibition at 1500 g/ha (Amaranthus retroflexus [24]): 100%; inhibition at 187.5 g/ha [25]: 3%; inhibition at 1500 g/ha [26]: 50.7%; inhibition at 750 g/ha (Digitaria sanguinalis [27]): 8.7%; inhibition at 187.5 g/ha (Amaranthus retroflexus [28]): 36.6%; inhibition at 1500 g/ha (Echinochloa crus-galli [29]): 35.8%; inhibition at 750 g/ha [30]: 23.9%; inhibition at 187.5 g/ha (Echinochloa crus-galli [31]): 14.1%; inhibition at 1500 g/ha (Digitaria sanguinalis [32]): 60.7%
C#CCN1C(=O)COc2cc(F)c(-n3nnc4nn(CCC)cc4c3=O)cc21 | 100 | 13.9 | 100 | 0 | 100 | 19.4 | 11.4 | 100 | 18.9 | 37.8 | 26.1 | 100 | 5.6 | 16.7 | 16.9 | 11.2 | 0 | 27.9 | 45.5 | 25.9 | inhibition at 1500 g/ha (Digitaria sanguinalis [21]): 51.6%; inhibition at 375 g/ha (Amaranthus retroflexus [22]): 100%; inhibition at 750 g/ha (Digitaria sanguinalis [23]): 22.2%; inhibition at 1500 g/ha (Amaranthus retroflexus [24]): 100%; inhibition at 187.5 g/ha [25]: 16.4%; inhibition at 1500 g/ha [26]: 75.1%; inhibition at 750 g/ha (Digitaria sanguinalis [27]): 32.6%; inhibition at 187.5 g/ha (Amaranthus retroflexus [28]): 56.1%; inhibition at 1500 g/ha (Echinochloa crus-galli [29]): 40.9%; inhibition at 750 g/ha [30]: 55.2%; inhibition at 187.5 g/ha (Echinochloa crus-galli [31]): 10.2%; inhibition at 1500 g/ha (Digitaria sanguinalis [32]): 43.8%
C=CCN1C(=O)COc2cc(F)c(-n3nnc4c(cnn4CCC)c3=O)cc21 | 100 | 8.3 | 100 | 37 | 100 | 78.9 | 12.6 | 67.2 | 45.1 | 86.4 | 67.4 | 100 | 55 | 25 | 62.8 | 2.3 | 42.9 | 97.5 | 82.8 | 7.3 | inhibition at 1500 g/ha (Digitaria sanguinalis [21]): 90.7%; inhibition at 375 g/ha (Amaranthus retroflexus [22]): 77%; inhibition at 750 g/ha (Digitaria sanguinalis [23]): 33.3%; inhibition at 1500 g/ha (Amaranthus retroflexus [24]): 100%; inhibition at 187.5 g/ha [25]: 26.9%; inhibition at 1500 g/ha [26]: 100%; inhibition at 750 g/ha (Digitaria sanguinalis [27]): 71.7%; inhibition at 187.5 g/ha (Amaranthus retroflexus [28]): 48.8%; inhibition at 1500 g/ha (Echinochloa crus-galli [29]): 20.1%; inhibition at 750 g/ha [30]: 100%; inhibition at 187.5 g/ha (Echinochloa crus-galli [31]): 1.5%; inhibition at 1500 g/ha (Digitaria sanguinalis [32]): 52.8%
